Measured values from ChEMBL document CHEMBL1154425, “Histatin-derived monomeric and dimeric synthetic peptides show strong bactericidal activity towards multidrug-resistant Staphylococcus aureus in vivo” (Antimicrob Agents Chemother, 2007).
Positions of bridges follow the written chain, without caps; N, C: chain ends. Residues, ends and D or L forms follow the SMILES beside them. Chains are numbered I, II in the order given.

Legend:
[1] = test system: Staphylococcus aureus; test: Bactericidal activity against Staphylococcus aureus ATCC 25923 after 2 hrs; format: functional; conditions: ATCC 25923, 2 h
Outline: (§1)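 1 × 10^6/ml bacteria in phosphate buffer with 1% (wt/vol) tryptic soybean broth exposed to various peptide amounts, 2 h at 37°C. Viable counts on DST plates. LC50 = concentration (μM) cutting viable bacteria by 50% versus no-peptide incubations. Means from at least three independent experiments.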

[2] = test system: Staphylococcus aureus; test: Bactericidal activity against multidrug-resistant Staphylococcus aureus 2141 isolate after 2 hrs; format: functional; outline: as §1
[3] = test system: Staphylococcus aureus; test: Bactericidal activity against Staphylococcus aureus ATCC 25923 infected iv dosed Swiss mouse assessed per gram of infected soft tissue after 24 hrs; format: functional
Outline: (§2)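 Mice infected with 0.1 ml saline containing 0.5 to 2.0 × 10^7 CFU. After 18 h, various peptide amounts given intravenously. Mice kept another 24 h, then sacrificed and viable bacteria counted. LC50 = μmol/g infected tissue cutting viable counts by 50% versus untreated mice. Means from at least three animals per peptide concentration.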

[4] = test system: Staphylococcus aureus; test: Bactericidal activity against multidrug-resistant Staphylococcus aureus 2141 isolate infected iv dosed Swiss mouse assessed per gram of infected soft tissue after 24 hrs; format: functional; outline: as §2
[5] = test system: Mus musculus; test: Metabolic stability in Swiss mouse at 2 to 5 MBq, iv administered as [99m]technetium-radiolabeled peptide by scintigraphic imaging; format: ADME, organism-based; conditions: in vivo
Outline: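 After intravenous injection of 99mTc-labelled peptide (2 to 5 MBq) into thigh-infected mice, scintigraphic imaging follows clearance from the circulation. The value is the biological half-life in minutes, mean ± SD.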

[6] = Biodistribution in Swiss mouse urinary bladder at 2 to 5 MBq, iv administered as [99m]technetium-radiolabeled peptide by scintigraphic imaging; format: ADME, organism-based; conditions: in vivo
Outline: (§3)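 Mice carry a thigh-muscle infection from 0.1 ml saline containing 0.5 to 2.0 × 10^7 CFU S. aureus. Peptides labelled with 99mTc (2 to 5 MBq) are injected intravenously and tracked by scintigraphic imaging. Radioactivity in bladder, kidneys, spleen, liver and infected muscle is given as % of injected dose, mean ± SD.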

[7] = test system: Kidney; test: Biodistribution in Swiss mouse kidney at 2 to 5 MBq, iv administered as [99m]technetium-radiolabeled peptide by scintigraphic imaging; format: ADME, organism-based; conditions: in vivo; outline: as §3
[8] = test system: Spleen; test: Biodistribution in Swiss mouse spleen at 2 to 5 MBq, iv administered as [99m]technetium-radiolabeled peptide by scintigraphic imaging; format: ADME, organism-based; conditions: in vivo; outline: as §3
[9] = test system: Liver; test: Biodistribution in Swiss mouse liver at 2 to 5 MBq, iv administered as [99m]technetium-radiolabeled peptide by scintigraphic imaging; format: ADME, organism-based; conditions: in vivo; outline: as §3
[10] = Biodistribution in Staphylococcus aureus infected Swiss mouse thigh muscle at 2 to 5 MBq, iv administered as [99m]technetium-radiolabeled peptide by scintigraphic imaging; format: ADME, organism-based, Muscle tissue; conditions: in vivo; outline: as §3
[11] = Ratio of drug level in infected thigh muscle to contralateral noninfected thigh muscle in Staphylococcus aureus […] infected Swiss mouse administered as [99m]technetium-radiolabeled peptide; format: ADME, tissue-based; conditions: in vivo
Outline: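 Thighs are infected with 0.5 to 2.0 × 10^7 CFU S. aureus in 0.1 ml saline, and 99mTc-labelled peptide is given intravenously. Scintigraphic imaging compares radioactivity in the infected thigh muscle (target) with the contralateral noninfected thigh muscle (nontarget). The T/NT ratio is determined at several intervals after injection.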

[12] = Ratio of drug level in infected thigh muscle to contralateral noninfected thigh muscle in multidrug-resistant Staphylococcus aureus 2141 infected Swiss mouse administered as [99m]technetium-radiolabeled peptide; format: ADME, tissue-based; conditions: in vivo
Outline: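 99mTc-labelled peptides (2 to 5 MBq) injected intravenously into infected mice. Scintigraphic imaging at intervals. Ratio = accumulation in infected thigh muscle (target) over contralateral noninfected thigh muscle (nontarget).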

SMILES | LC50 [1] | LC50 [2] | LC50 [3] | LC50 [4] | t1/2 [5] | Drug uptake [6] | Drug uptake [7] | Drug uptake [8] | Drug uptake [9] | Drug uptake [10] | Ratio [11] | Ratio [12]
N=C(N)NCCC[C@H](NC(=O)[C@H](Cc1cnc[nH]1)NC(=O)[C@H](CO)NC(=O)[C@H](Cc1cnc[nH]1)NC(=O)[C@H](Cc1cnc[nH]1)NC(=O)[C@H](CCCCN)NC(=O)[C@H](CCC(=O)O)NC(=O)[C@H](Cc1cnc[nH]1)NC(=O)[C@H](Cc1ccccc1)NC(=O)[C@H](CCCCN)NC(=O)[C@H](CCCNC(=N)N)NC(=O)[C@@H](N)CCCCN)C(=O)NCC(=O)N[C@@H](Cc1ccc(O)cc1)C(=O)O (H-KRKFHEKHHSHRGY-OH) | 35 µM | 112 µM | 2 µmol/g | 1 µmol/g | 17.7 min | 30.7 %ID | 21 %ID | 2.1 %ID | 9.4 %ID | 0.4 %ID | 3.5 | 1.8
CC(C)C[C@H](NC(=O)[C@H](CO)NC(=O)[C@H](Cc1ccccc1)NC(=O)[C@H](CC(C)C)NC(=O)[C@H](CC(C)C)NC(=O)[C@H](CCCCN)NC(=O)[C@H](CCCCN)NC(=O)[C@H](Cc1ccccc1)NC(=O)[C@H](CC(C)C)NC(=O)[C@H](CCCNC(=N)N)NC(=O)[C@@H](N)CCCCN)C(=O)N[C@@H](CCCNC(=N)N)C(=O)N[C@@H](CCCCN)C(=O)N[C@@H](Cc1ccc(O)cc1)C(=O)O (H-KRLFKKLLFSLRKY-OH) | 4.2 µM | 3.1 µM | 1 µmol/g | 1.5 µmol/g | 28.6 min | 23.8 %ID | 24.9 %ID | 3.1 %ID | 10.7 %ID | 0.5 %ID | – | 1.8
CC(C)C[C@H](NC(=O)[C@H](CC(C)C)NC(=O)[C@H](Cc1ccccc1)NC(=O)[C@H](CC(C)C)NC(=O)[C@H](CC(C)C)NC(=O)[C@@H](N)CC(C)C)C(=O)N[C@@H](CCCCN)C(=O)N[C@@H](CCCCN)C(=O)N[C@@H](CCCNC(=N)N)C(=O)N[C@@H](CCCCN)C(=O)N[C@@H](CCCCN)C(=O)N[C@@H](CCCNC(=N)N)C(=O)N[C@@H](CCCCN)C(=O)N[C@@H](Cc1ccc(O)cc1)C(=O)O (H-LLLFLLKKRKKRKY-OH) | 51 µM | 17.3 µM | 2 µmol/g | 3 µmol/g | 38.8 min | 14.6 %ID | 26 %ID | 10.8 %ID | 12.8 %ID | 0.9 %ID | – | 1.8
N=C(N)NCCC[C@H](NC(=O)[C@H](Cc1cnc[nH]1)NC(=O)[C@H](CO)NC(=O)[C@H](Cc1cnc[nH]1)NC(=O)[C@H](Cc1cnc[nH]1)NC(=O)[C@H](CCCCN)NC(=O)[C@H](CCC(=O)O)NC(=O)[C@H](Cc1cnc[nH]1)NC(=O)[C@H](Cc1ccccc1)NC(=O)[C@H](CCCCN)NC(=O)[C@H](CCCNC(=N)N)NC(=O)[C@@H](N)CCCCN)C(=O)NCC(=O)N[C@@H](Cc1ccc(O)cc1)C(=O)NCCCC[C@H](NC(=O)[C@H](Cc1ccc(O)cc1)NC(=O)CNC(=O)[C@H](CCCNC(=N)N)NC(=O)[C@H](Cc1cnc[nH]1)NC(=O)[C@H](CO)NC(=O)[C@H](Cc1cnc[nH]1)NC(=O)[C@H](Cc1cnc[nH]1)NC(=O)[C@H](CCCCN)NC(=O)[C@H](CCC(=O)O)NC(=O)[C@H](Cc1cnc[nH]1)NC(=O)[C@H](Cc1ccccc1)NC(=O)[C@H](CCCCN)NC(=O)[C@H](CCCNC(=N)N)NC(=O)[C@@H](N)CCCCN)C(N)=O (I: H-KRKFHEKHHSHRGYK-NH2 / II: H-KRKFHEKHHSHRGY; amide I:15-II:C) | 8.4 µM | 8.2 µM | 1.5 µmol/g | 2 µmol/g | 8.6 min | 26.8 %ID | 10.5 %ID | 3.2 %ID | 9 %ID | 0.5 %ID | 4.4 | 1.8
CC(C)C[C@H](NC(=O)[C@H](CO)NC(=O)[C@H](Cc1ccccc1)NC(=O)[C@H](CC(C)C)NC(=O)[C@H](CC(C)C)NC(=O)[C@H](CCCCN)NC(=O)[C@H](CCCCN)NC(=O)[C@H](Cc1ccccc1)NC(=O)[C@H](CC(C)C)NC(=O)[C@H](CCCNC(=N)N)NC(=O)[C@@H](N)CCCCN)C(=O)N[C@@H](CCCNC(=N)N)C(=O)N[C@@H](CCCCN)C(=O)N[C@@H](Cc1ccc(O)cc1)C(=O)NCCCC[C@H](NC(=O)[C@H](Cc1ccc(O)cc1)NC(=O)[C@H](CCCCN)NC(=O)[C@H](CCCNC(=N)N)NC(=O)[C@H](CC(C)C)NC(=O)[C@H](CO)NC(=O)[C@H](Cc1ccccc1)NC(=O)[C@H](CC(C)C)NC(=O)[C@H](CC(C)C)NC(=O)[C@H](CCCCN)NC(=O)[C@H](CCCCN)NC(=O)[C@H](Cc1ccccc1)NC(=O)[C@H](CC(C)C)NC(=O)[C@H](CCCNC(=N)N)NC(=O)[C@@H](N)CCCCN)C(N)=O (I: H-KRLFKKLLFSLRKYK-NH2 / II: H-KRLFKKLLFSLRKY; amide I:15-II:C) | 0.5 µM | 0.4 µM | 1 µmol/g | 1 µmol/g | 34 min | 17 %ID | 29.1 %ID | 4 %ID | 19.9 %ID | 0.8 %ID | – | 1.8
CC(C)C[C@H](NC(=O)[C@H](CC(C)C)NC(=O)[C@H](Cc1ccccc1)NC(=O)[C@H](CC(C)C)NC(=O)[C@H](CC(C)C)NC(=O)[C@@H](N)CC(C)C)C(=O)N[C@@H](CCCCN)C(=O)N[C@@H](CCCCN)C(=O)N[C@@H](CCCNC(=N)N)C(=O)N[C@@H](CCCCN)C(=O)N[C@@H](CCCCN)C(=O)N[C@@H](CCCNC(=N)N)C(=O)N[C@@H](CCCCN)C(=O)N[C@@H](Cc1ccc(O)cc1)C(=O)NCCCC[C@H](NC(=O)[C@H](Cc1ccc(O)cc1)NC(=O)[C@H](CCCCN)NC(=O)[C@H](CCCNC(=N)N)NC(=O)[C@H](CCCCN)NC(=O)[C@H](CCCCN)NC(=O)[C@H](CCCNC(=N)N)NC(=O)[C@H](CCCCN)NC(=O)[C@H](CCCCN)NC(=O)[C@H](CC(C)C)NC(=O)[C@H](CC(C)C)NC(=O)[C@H](Cc1ccccc1)NC(=O)[C@H](CC(C)C)NC(=O)[C@H](CC(C)C)NC(=O)[C@@H](N)CC(C)C)C(N)=O (I: H-LLLFLLKKRKKRKYK-NH2 / II: H-LLLFLLKKRKKRKY; amide I:15-II:C) | 0.4 µM | 0.4 µM | 5 µmol/g | 2 µmol/g | 23.2 min | 18.8 %ID | 28.3 %ID | 3.1 %ID | 16.7 %ID | 0.6 %ID | – | 1.8
C[C@H](NC(=O)[C@H](Cc1cnc[nH]1)NC(=O)[C@H](CO)NC(=O)[C@@H](N)CC(=O)O)C(=O)N[C@@H](CCCCN)C(=O)N[C@@H](CCCNC(=N)N)C(=O)N[C@@H](Cc1cnc[nH]1)C(=O)N[C@@H](Cc1cnc[nH]1)C(=O)NCC(=O)N[C@@H](Cc1ccc(O)cc1)C(=O)N[C@@H](CCCCN)C(=O)N[C@@H](CCCNC(=N)N)C(=O)N[C@@H](CCCCN)C(=O)N[C@@H](Cc1ccccc1)C(=O)N[C@@H](Cc1cnc[nH]1)C(=O)N[C@@H](CCC(=O)O)C(=O)N[C@@H](CCCCN)C(=O)N[C@@H](Cc1cnc[nH]1)C(=O)N[C@@H](Cc1cnc[nH]1)C(=O)N[C@@H](CO)C(=O)N[C@@H](Cc1cnc[nH]1)C(=O)N[C@@H](CCCNC(=N)N)C(=O)NCC(=O)N[C@@H](Cc1ccc(O)cc1)C(=O)O [HISTATIN 5] | 8.3 µM | 2.8 µM | 1 µmol/g | 3.5 µmol/g | 9.7 min | 25.9 %ID | 23.8 %ID | 1.4 %ID | 8.7 %ID | 0.5 %ID | – | 1.8
